M4 ag: agonists of human muscarinic M4 receptor (CHRM4) | CHO-K1 hM4/Gqi5, Fluo-8 calcium fluorescence; vehicle 0%, full acetylcholine response 100% | activation, % at 3 µM | 360,000 tested, 0.14% active | AID 624127 | P08173;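 active means activation above the run mean over all test wells plus 3 SD, cut at about 32% in these data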;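 further: peak over basal fluorescence ratio per well then scaled between controls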
M4 antag: CHRM4 antagonism in calcium assay; 360,000 tested, 0.73% active; CHO-hM4 cells, ACh EC80, Fluo-8 calcium fluorescence; inhibition, % at 3 µM; P08173;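 active means inhibition above its plate's cutoff, the mean inhibition of sample wells plus 3 SD, cut at about 27% in these data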
CHRM5 antagonist: blocks acetylcholine activation of human M5 receptor | 360,000 tested, 0.59% active | CHO-hM5 cells, Fluo-8 calcium fluorescence, ACh EC80 | inhibition, % at 3 µM;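 active means inhibition above a per-plate cutoff, the mean of that plate's test compounds plus 3 SD, cut at about 27% in these data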
Target sequence (P08912 whole entry, looked up): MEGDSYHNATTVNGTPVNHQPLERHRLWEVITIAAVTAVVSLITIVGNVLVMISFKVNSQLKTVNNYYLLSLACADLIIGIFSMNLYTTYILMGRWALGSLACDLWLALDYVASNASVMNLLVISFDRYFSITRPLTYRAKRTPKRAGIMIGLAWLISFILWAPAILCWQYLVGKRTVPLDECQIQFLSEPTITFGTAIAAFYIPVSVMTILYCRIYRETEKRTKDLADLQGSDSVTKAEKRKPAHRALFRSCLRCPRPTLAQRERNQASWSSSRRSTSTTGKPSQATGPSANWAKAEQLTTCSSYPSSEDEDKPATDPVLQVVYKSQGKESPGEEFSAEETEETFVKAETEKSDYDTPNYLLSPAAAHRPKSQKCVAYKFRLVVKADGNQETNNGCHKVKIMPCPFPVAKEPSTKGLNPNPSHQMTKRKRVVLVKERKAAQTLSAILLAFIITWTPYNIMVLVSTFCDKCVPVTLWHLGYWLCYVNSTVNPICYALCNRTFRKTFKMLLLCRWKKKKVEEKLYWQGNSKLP
CHRM5 agonist: CHRM5 agonism in calcium assay | activation, % at 3 µM | P08912 | CHO-K1 hM5 cells, Fluo-8 calcium fluorescence; 0% DMSO wells, 100% maximal acetylcholine response | AID 624037 | 360,000 tested, 0.19% active;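 active means activation above the run's mean over test compounds plus 3 SD, cut at about 23% in these data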;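 further: signal is peak over basal fluorescence ratio across the kinetic read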
M5 PAM: potentiates acetylcholine response at human M5 receptor; P08912; CHO-K1 hM5, Fluo-8 calcium, ACh EC20 PAM; 0% = ACh EC20, 100% = ACh EC100; activation, % at 3 µM; 360,000 tested, 0.3% active;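 active means activation above the run cutoff, the mean activation of all test compounds plus 3 SD, cut at about 18% in these data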
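Assay system – human M5 receptor in CHO-K1 cells · Read-out – % activation, ACh-normalized · Technique – Fluo-8 calcium fluorescence · Dosing – single-point, 3 µM nominal · Incubation – Fluo-8 loading 80 min at 37 °C plus 30 min room temperature · Repeats – singlicate, one well per test compound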
CHRM4 PAM: potentiates acetylcholine response at human M4 receptor; P08173; CHO-K1 hM4/Gqi5, Fluo-8 calcium fluorescence, ACh EC20; 0% = ACh EC20, 100% = maximal ACh; activation, % at 3 µM; 360,000 tested, 0.4% active; AID 624126;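 active means activation above its plate's cutoff, the mean activation of sample wells plus 3 SD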
Of the large screens only hits and unclear results are named; the others gave an inactive call; ! = a repeat was not active. A selection: hits, their analogues and other compounds. The true share with any hit is near 1.8%.

CC(=O)Nc1nc(-c2ccc([N+](=O)[O-])cc2)cs1	none
COc1ccccc1N1CCN(C(=O)c2oc3c(c2C)C(=O)CC(C)(C)C3)CC1	CHRM5 antagonist 29
CCCCNc1c(-c2ccc(OC)c(SC(C)CC)c2)nc2cc(C)ccn12 (centres undefined)	M4 antag 30.6!
CCOC(=O)CSc1nc(C)c2cccc(C)c2n1	M5 PAM 19
COc1cccc(CNC(=O)CCNS(=O)(=O)c2ccc3[nH]c(=O)oc3c2)c1	CHRM4 PAM 16
O=C(c1cccc(S(=O)(=O)N2CCCCC2)c1)N1CCN(c2ccccc2)CC1	none
Cc1c(NC(=O)Nc2cc(Cl)ccc2Cl)c(=O)n(-c2ccccc2)n1C	CHRM5 antagonist 29
CC(C)Oc1ccc(S(=O)(=O)N2CCOCC2)cc1NC(=O)c1ccc(Cl)c(S(=O)(=O)N2CCOCC2)c1	none
O=[N+]([O-])c1ccc(/C=C/C2=NN(c3ccccc3)C(c3ccco3)C2)o1 (centres undefined)	CHRM5 antagonist 52, CHRM5 agonist 58
CC(C)C[C@H]1CNC(=O)C(=O)N1C[C@@H]1CCCN1C[C@H](Cc1ccccc1)N1C[C@H](Cc2ccccc2)N(CC2CCCCC2)C(=O)C1=O	none
O=C(COc1ccccc1)Nc1cccc(-c2nn[nH]n2)c1	none
Cc1nc(N2CCN(C(=O)c3ccco3)CC2)nc2c1C(=O)CCC2	none
COc1ccccc1NS(=O)(=O)c1cccc(NC(=O)Nc2cccc(Cl)c2)c1	M4 antag 47.5, CHRM5 antagonist 58.8
CC(C)(C)c1ccc(-c2cn(-c3ccc(Br)cc3)c3[n+]2CCCS3)cc1	M4 antag 50, CHRM5 antagonist 58
Cc1cc(/C=N/n2cnnc2)c(C)n1-c1ccc(OCc2ccc(Cl)cc2)cc1	M4 antag 30
C=CCn1c(=N)n(CC(O)c2ccco2)c2ccccc21 (centres undefined)	M5 PAM 29.0, CHRM4 PAM 16.8
OC1(c2cccs2)CN(c2ccccc2)C2=[N+]1CCCC2 (centres undefined)	none
COc1ccc(Cl)cc1NS(=O)(=O)c1cccc(C(=O)NCCCN2CCOCC2)c1	none
Cc1ccc(-c2nn(-c3ccccc3)cc2/C=N/NC(=O)c2ccc(Br)o2)cc1	none
CC(C)NC(=O)C(=O)NNC(=O)CCc1ccccc1	none
CC(C1CC2CCC1C2)n1c(-c2ccco2)n[nH]c1=S (centres undefined)	CHRM5 antagonist 28.9
CNC(=O)c1cc(Oc2ccc(NC(=O)Nc3ccc(Cl)c(C(F)(F)F)c3)cc2)ccn1	M4 antag 31.8, CHRM5 antagonist 29.6
CCC1CCCCN1CCCNC(=O)c1cn(CC)c2ccc(S(=O)(=O)N(C)C3CCCCC3)cc2c1=O (centres undefined)	M4 antag 33
CC(Sc1nnc(C2CC2)n1-c1ccccc1)C(=O)N1CCCC1 (centres undefined)	none
COc1ccc(C2/C(=C(/O)c3ccccc3)C(=O)C(=O)N2C)cc1OC (centres undefined)	none
Cc1[nH]c2ccccc2c1C(=O)C(=O)NCc1nnnn1-c1ccc(F)c(F)c1	none
CC(C)(C)c1ccc(C(=O)NCCC(=O)Nc2ccc3c(c2)OCCO3)cc1	none
CCCN1CCc2c(sc3nc(SC)n(-c4ccccc4)c(=O)c23)C1	none
COc1ccc(C(=O)/C=C2/C(=O)Nc3ccccc32)c(OC)c1	M4 antag 29.2
COc1cc(/C=C2\SC(=S)N(Nc3ncc(C(F)(F)F)cc3Cl)C2=O)ccc1O	M4 antag 39
O=C(CCC(=O)c1ccccc1)NC1CCCN(Cc2ccccc2F)C1 (centres undefined)	none
O=C1/C(=C/c2ccc(N3CCCC3)cc2)NC(=S)N1C1CC1	M4 ag 46, M4 antag 36, CHRM5 antagonist 54, CHRM5 agonist 69
O=C(Nc1nccs1)Oc1ccccc1	CHRM4 PAM 28

Source: PubChem BioAssay
